Test results taken from paper PMC3263943 (Bioscience Reports, 2011).

Experiments:
human calmodulin (human) = human calmodulin (human) (UniProt P0DP23); experiment: native gel or EMSA
human CaM (calmodulin) = human CaM (calmodulin) (Homo sapiens, UniProt P0DP23); experiment: Native gel titration of CaM with peptide; assay type: binding; settings: presence of calcium ions; from Kd,app by native gel densitometry
How it was run: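 Bacterially expressed CaM (E. coli Rosetta (DE3), calcium-dependent phenyl-Sepharose purification) held at 35 μM, calcium present, with synthetic IQ-motif peptide at 18–350 μM; incubated 1 h at 22°C. Native 15% polyacrylamide gel in Tris/glycine pH 8.8, Coomassie-stained. Fraction bound = complex band/(complex + free CaM), background-corrected densitometry. Means of three independent experiments fitted to hyperbolic binding equation; Kd,app ± S.E.M. from fit.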

Row | Substance | Kd (human calmodulin (human)) [µM] | Ranking of affinity for CaM (human CaM (calmodulin))
1 | 3IQ2, peptide of the second IQ-motif of human IQGAP3 | 27 | –
2 | 3IQ3, peptide of the third IQ-motif of human IQGAP3 | 76 | –
3 | 3IQ4, peptide of the fourth IQ-motif of human IQGAP3 | 65 | –
4 | Ac-KNVNSIVKIQAFFRARKAQDDYR-NH2 [3IQ4] | – | followed by 3IQ4
